Bioassay records: PubChem, several laboratories
This excerpt belongs to a sample that is enriched for hits.
UPR CHOP act – activators of apoptotic arm of unfolded protein response (CHOP); activation, % at 10 µM; 330,000 compounds, 0.34% hits; CHO-CHOP luciferase reporter, UPR activation, luminescence; percent of tunicamycin response over DMSO baseline;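 active = at 10 µM dose, activation of 40% or more, normalized to positive control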;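 note: 100% = tunicamycin at 10 µg/mL and 0% = DMSO alone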
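System: CHO-CHOP luciferase reporter cell line; amount: 500 cells/well; buffer or medium: F12 medium containing 10% fetal bovine serum; incubation: 6 h compound exposure at 37 °C after overnight seeding; measured by: luciferase luminescence after 10 min with Steady-Glo reagent; evaluation: % reporter activation, DMSO baseline versus tunicamycin full activation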
Jurkat NFkB inh – lowers PMA/ionomycin-induced NF-kB signal in Jurkat cells; PMA/ionomycin-induced NF-kB luciferase reporter, luminescence; inhibition, % at 4 µM; 330,000 compounds, 0.53% hits; in the data active = inhibition above about 50%
UPR XBP1 act – activators of adaptive arm of unfolded protein response (XBP1); 330,000 compounds, 0.33% hits; AID 463104; CHO-XBP1 luciferase reporter, IRE1-XBP1 UPR activation, luminescence; percent of tunicamycin response, DMSO as zero; activation, % at 20 µM;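 active = versus positive control, 20 µM dose yields 30% or more activation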;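 note: 100% = tunicamycin at 10 µg/mL and 0% = DMSO only wells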
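Signal: luciferase luminescence; Assay system: CHO-XBP1 luciferase reporter cells; Amount: one thousand reporter cells per well; Dosing: 20 µM single concentration, DMSO 1%; Benchmarks: high control tunicamycin 10 µg/mL final, low control DMSO vehicle only; Schedule: 6 h compound exposure at 37 °C, 5% CO2; Evaluation: percent activation relative to tunicamycin reference.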
CHOP inhibitor – CHOP inhibition in unfolded protein response | CHO-K1 CHOP-promoter luciferase, tunicamycin-induced, 15-18 h | inhibition, % at 10 µM | 220,000 compounds, 3.8% hits;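 active = compounds that reduced the stress-induced luciferase reporter signal by more than about 70% of percent inhibition, limit read from the data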;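 note: 0% = tunicamycin plus vehicle and 100% = wells without tunicamycin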
697 NFkB inh – lowers PMA/ionomycin-induced NF-kB signal in 697 B cells. 697 B-cell NF-kB luciferase reporter, 16 h. inhibition, % at 4 µM. 330,000 compounds, 0.33% hits. AID 435022; in the data active = inhibition above about 35%
XBP1 UPR conf – adaptive UPR (XBP1) activation, confirmed; shares compounds with UPR XBP1 act; CHO-XBP1 IRE1-XBP1 luciferase reporter, luminescence; activation, % at 20 µM; 1,000 compounds, 63% hits;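 active = reporter signal at least 30% of the positive control's activation in two or more of four replicate wells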;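 note: plate controls were DMSO negative control for no effect and tunicamycin 10 µg/mL positive control for full effect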
An asterisk follows results filed as active.

Screening CCc1ccc(NC(=O)CN(CC(=O)Nc2ccc(CC)cc2)CC(C)O)cc1 (configuration not stated) returned UPR CHOP act -1, Jurkat NFkB inh 5, UPR XBP1 act 2 and 697 NFkB inh -2.
O=c1[nH]nc(SCc2ccccc2)n1C1CC2C=CC1C2 (configuration not stated) was read as UPR CHOP act 1, Jurkat NFkB inh 3, UPR XBP1 act 1, CHOP inhibitor 7 and 697 NFkB inh -20.
`CCOC(=O)c1ccc(-c2ccc3c(=O)c4ccccc4n(C)c3c2)cc1F` gave UPR CHOP act 1, Jurkat NFkB inh -8, UPR XBP1 act 100*, 697 NFkB inh 16 and XBP1 UPR conf 2.
Screening CCOC(=O)CN/C=C(\C#N)c1ccccc1 returned UPR CHOP act 1, Jurkat NFkB inh -2, UPR XBP1 act -1, CHOP inhibitor 18 and 697 NFkB inh 12.
Screening O=C(NCc1nnc(SCc2ccccc2)n1-c1ccccc1)C12CC3CC(CC(C3)C1)C2 returned UPR CHOP act 2, Jurkat NFkB inh -5, UPR XBP1 act -3, CHOP inhibitor 45 and 697 NFkB inh -9.
Screening O=C(c1ccc(O)c(Cl)c1)N1CCN(S(=O)(=O)c2ccccc2)CC1 returned UPR CHOP act 1, Jurkat NFkB inh 3, UPR XBP1 act -1 and 697 NFkB inh 3.
Screening Cc1onc(-c2ccccc2Cl)c1C(=O)N(C)CC(=O)Nc1ccc(F)c(F)c1F returned UPR CHOP act 0, Jurkat NFkB inh 7, UPR XBP1 act 0 and 697 NFkB inh 0.
`N#CCCn1cc(/C=N/O)c(-c2ccc(Cl)cc2)n1` gave UPR CHOP act -2, Jurkat NFkB inh -30, UPR XBP1 act 109*, CHOP inhibitor 20, 697 NFkB inh -1 and XBP1 UPR conf -2.
`N#CCC(=O)N/N=C/c1cn(Cc2cccc3ccccc23)c2ccccc12` gave UPR CHOP act 8, Jurkat NFkB inh 32, UPR XBP1 act 130*, CHOP inhibitor 21, 697 NFkB inh -51 and XBP1 UPR conf 103*.
`COc1ccc(/C=N/NC(=O)Nc2cccc3nsnc23)cc1OC` gave UPR CHOP act 7, Jurkat NFkB inh 7, UPR XBP1 act 74*, CHOP inhibitor 83*, 697 NFkB inh -9 and XBP1 UPR conf 25.
Screening CCOc1cc(/C=N/N=C(/N)c2nonc2N)cc(Br)c1OCc1ccc(Cl)cc1 returned UPR CHOP act 2, Jurkat NFkB inh 7, UPR XBP1 act 70*, CHOP inhibitor 19, 697 NFkB inh 10 and XBP1 UPR conf 142*.
O=C(CSc1ccc2nnc(-c3ccc(Cl)cc3)n2n1)N1CCCc2ccccc21 was read as UPR CHOP act 3, Jurkat NFkB inh 11, UPR XBP1 act 50*, CHOP inhibitor 23, 697 NFkB inh -1 and XBP1 UPR conf 18.
For Cc1ccc(/C=C2/Sc3ccc(C(=O)NCc4ccccn4)cc3NC2=O)cc1 the results were UPR CHOP act 7, Jurkat NFkB inh 22, UPR XBP1 act 32*, 697 NFkB inh 0 and XBP1 UPR conf 0.
`COc1ccc(-c2csc(NC(=S)NC(=O)/C=C/c3ccccc3)n2)cc1Br` gave UPR CHOP act 5, Jurkat NFkB inh 12, UPR XBP1 act 160*, CHOP inhibitor -22, 697 NFkB inh -35 and XBP1 UPR conf 250*.
`O=[N+]([O-])c1ccc(-c2ccc(/C=N/c3c(-c4ccco4)nc4ccccn34)o2)cc1` gave UPR CHOP act 3, Jurkat NFkB inh 6, UPR XBP1 act 10, CHOP inhibitor 69 and 697 NFkB inh -1.
COc1cccc(/C=N/NC(=O)CSc2cccc3cccnc23)c1 was read as UPR CHOP act 27, Jurkat NFkB inh 21, UPR XBP1 act 32*, CHOP inhibitor 4, 697 NFkB inh 5 and XBP1 UPR conf 22.
For O=C1CC(N2CCSCC2)C(=O)N1c1cccc(Cl)c1 (configuration not stated) the results were UPR CHOP act 0, Jurkat NFkB inh 1, UPR XBP1 act 1, CHOP inhibitor 0 and 697 NFkB inh 6.
`COc1ccc(NS(=O)(=O)c2cccc(C(=O)NN=C(C)c3ccco3)c2)cc1` gave UPR CHOP act 0, Jurkat NFkB inh 3, UPR XBP1 act -1 and 697 NFkB inh 6.
For Nc1c(Cl)cnn(-c2ccccc2)c1=O the results were UPR CHOP act 1, Jurkat NFkB inh 18, UPR XBP1 act -2 and 697 NFkB inh 3.
CCOC(=O)c1nnn2c1nc(Nc1cccc(C(F)(F)F)c1)c1ccccc12 was read as UPR CHOP act 30, Jurkat NFkB inh 35, UPR XBP1 act 70*, CHOP inhibitor 13, 697 NFkB inh -6 and XBP1 UPR conf 41*.
For O=C(Nc1nc2ccccc2s1)c1cc2c(s1)-c1ccccc1OC2 the results were UPR CHOP act 24, Jurkat NFkB inh -59, UPR XBP1 act 134*, CHOP inhibitor 22, 697 NFkB inh -57 and XBP1 UPR conf 93*.
CCc1ccccc1NC(=O)C(CC)Sc1nc2cc3c(cc2c(=O)n1Cc1ccco1)OCO3 (configuration not stated) was read as UPR CHOP act 5, Jurkat NFkB inh 0, UPR XBP1 act 95*, CHOP inhibitor 28, 697 NFkB inh 15 and XBP1 UPR conf 193*.
